The results in this text go back to ChEMBL document CHEMBL5696442, “Discovery of type II inhibitors of TGFβ-activated kinase 1 (TAK1) and mitogen-activated protein kinase kinase kinase kinase 2 (MAP4K2)” (J Med Chem, 2015).

Common to all, as to format: cell-based
Test [1] addresses T1, Serine/threonine-protein kinase Nek9 (Homo sapiens) (UniProt Q8TD19).
T1 sequence (whole entry): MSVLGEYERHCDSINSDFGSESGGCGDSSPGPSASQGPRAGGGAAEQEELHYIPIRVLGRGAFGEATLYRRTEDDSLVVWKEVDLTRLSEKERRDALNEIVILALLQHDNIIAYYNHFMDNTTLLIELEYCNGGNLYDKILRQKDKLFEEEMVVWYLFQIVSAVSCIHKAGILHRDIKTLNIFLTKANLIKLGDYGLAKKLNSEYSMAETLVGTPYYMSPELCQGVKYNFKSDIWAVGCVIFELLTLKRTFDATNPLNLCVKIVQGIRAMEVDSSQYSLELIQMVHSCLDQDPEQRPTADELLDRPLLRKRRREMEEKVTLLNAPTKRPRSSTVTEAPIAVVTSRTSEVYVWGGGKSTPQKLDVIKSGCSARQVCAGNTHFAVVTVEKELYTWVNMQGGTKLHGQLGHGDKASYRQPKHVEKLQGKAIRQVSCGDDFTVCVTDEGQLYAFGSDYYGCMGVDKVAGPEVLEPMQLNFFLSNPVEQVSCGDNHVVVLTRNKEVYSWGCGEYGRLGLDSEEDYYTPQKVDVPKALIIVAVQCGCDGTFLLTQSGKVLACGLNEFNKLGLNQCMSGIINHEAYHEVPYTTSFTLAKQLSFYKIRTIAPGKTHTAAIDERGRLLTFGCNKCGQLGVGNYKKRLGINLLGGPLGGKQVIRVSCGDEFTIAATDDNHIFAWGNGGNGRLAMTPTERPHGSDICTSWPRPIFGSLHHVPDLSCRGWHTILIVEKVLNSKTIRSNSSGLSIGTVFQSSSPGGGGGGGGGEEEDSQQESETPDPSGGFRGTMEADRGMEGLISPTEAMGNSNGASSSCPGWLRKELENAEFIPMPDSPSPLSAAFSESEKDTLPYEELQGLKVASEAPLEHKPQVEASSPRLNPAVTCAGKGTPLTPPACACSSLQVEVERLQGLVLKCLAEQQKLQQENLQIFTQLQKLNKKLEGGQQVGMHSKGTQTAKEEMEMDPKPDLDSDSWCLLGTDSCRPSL
Briefly: Inhibition of NEK9 Lys2 labeling site in human A-375 cells at 5 uM by KiNativ Profiling analysis relative to control.

Test [2] has as its target T2, Serine/threonine-protein kinase Chk1 (Homo sapiens) (UniProt O14757).
T2 sequence (whole entry): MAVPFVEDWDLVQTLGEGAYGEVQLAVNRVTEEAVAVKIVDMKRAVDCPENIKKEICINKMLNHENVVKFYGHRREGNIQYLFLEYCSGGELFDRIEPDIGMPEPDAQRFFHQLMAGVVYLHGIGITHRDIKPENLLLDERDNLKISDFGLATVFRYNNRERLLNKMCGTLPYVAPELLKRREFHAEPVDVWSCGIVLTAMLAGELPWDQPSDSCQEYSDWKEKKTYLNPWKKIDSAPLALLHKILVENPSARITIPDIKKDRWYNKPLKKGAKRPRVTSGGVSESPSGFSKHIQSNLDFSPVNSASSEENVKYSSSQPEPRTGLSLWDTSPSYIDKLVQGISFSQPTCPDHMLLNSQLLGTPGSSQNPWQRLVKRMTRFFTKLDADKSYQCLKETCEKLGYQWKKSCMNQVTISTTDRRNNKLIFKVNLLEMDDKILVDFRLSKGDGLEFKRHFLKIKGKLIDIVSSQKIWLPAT
Briefly: Inhibition of CHK1 Lys2 labeling site harbouring DIKPENLLLDER in human A-375 cells at 0.5 uM by KiNativ Profiling analysis relative to control. In short, it runs like this: (§1)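 Live A375 melanoma cells were treated with compound at 5 or 0.5 μM. The cells were then lysed, and the lysates were labeled with a lysine-reactive ATP or ADP-biotin acyl probe (KiNativ). Inhibition is the compound's protection of each kinase labeling-site peptide from probe labeling, relative to untreated control.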

Test [3] concerns the target Serine/threonine-protein kinase 26 (Homo sapiens) (UniProt Q9P289). Briefly: Inhibition of MST4 Lys2 labeling site in human A-375 cells at 0.05 uM by KiNativ Profiling analysis relative to control.
Test [4] addresses Cyclin-dependent kinase 4 (Homo sapiens) (UniProt P11802). Briefly: Inhibition of CDK4 Lys2 labeling site in human A-375 cells at 0.5 uM by KiNativ Profiling analysis relative to control. In short, it runs like this: as §1
The target of test [5] is T3, Serine/threonine-protein kinase TAO2 (Homo sapiens) (UniProt Q9UL54).
T3 sequence (whole entry): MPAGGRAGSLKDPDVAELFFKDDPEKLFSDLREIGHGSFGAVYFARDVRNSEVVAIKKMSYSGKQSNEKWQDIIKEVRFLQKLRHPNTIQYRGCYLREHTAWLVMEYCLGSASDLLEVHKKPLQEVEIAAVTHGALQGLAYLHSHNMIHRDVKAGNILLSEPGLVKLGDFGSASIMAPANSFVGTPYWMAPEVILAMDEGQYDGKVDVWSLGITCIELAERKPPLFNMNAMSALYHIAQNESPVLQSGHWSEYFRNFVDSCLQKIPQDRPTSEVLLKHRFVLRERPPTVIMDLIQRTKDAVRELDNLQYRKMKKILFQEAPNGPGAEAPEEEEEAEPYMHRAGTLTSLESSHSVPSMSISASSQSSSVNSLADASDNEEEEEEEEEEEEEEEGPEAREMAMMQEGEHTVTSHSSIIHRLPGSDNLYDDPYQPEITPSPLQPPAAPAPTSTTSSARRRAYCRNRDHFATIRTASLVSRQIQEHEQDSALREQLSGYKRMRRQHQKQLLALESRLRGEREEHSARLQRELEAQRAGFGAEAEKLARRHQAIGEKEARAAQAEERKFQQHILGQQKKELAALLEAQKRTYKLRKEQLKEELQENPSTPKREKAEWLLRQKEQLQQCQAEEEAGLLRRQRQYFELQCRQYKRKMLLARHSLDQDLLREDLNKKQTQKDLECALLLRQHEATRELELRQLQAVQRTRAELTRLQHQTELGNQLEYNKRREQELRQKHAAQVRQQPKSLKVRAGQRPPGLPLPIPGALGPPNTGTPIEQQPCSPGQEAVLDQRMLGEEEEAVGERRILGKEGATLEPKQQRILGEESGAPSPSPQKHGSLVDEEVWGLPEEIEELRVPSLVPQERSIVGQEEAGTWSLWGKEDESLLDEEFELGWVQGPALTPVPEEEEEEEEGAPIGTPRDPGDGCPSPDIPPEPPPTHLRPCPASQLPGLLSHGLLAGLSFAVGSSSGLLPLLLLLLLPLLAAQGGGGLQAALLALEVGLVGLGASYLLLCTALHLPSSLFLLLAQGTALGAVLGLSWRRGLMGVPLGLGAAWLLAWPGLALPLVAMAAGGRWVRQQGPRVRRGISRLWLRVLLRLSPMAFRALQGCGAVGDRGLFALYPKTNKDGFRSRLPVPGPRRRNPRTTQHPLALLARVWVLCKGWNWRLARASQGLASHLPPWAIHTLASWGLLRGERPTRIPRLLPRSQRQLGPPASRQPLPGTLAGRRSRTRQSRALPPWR
Briefly: Inhibition of TAO2 Lys2 labeling site in human A-375 cells at 5 uM by KiNativ Profiling analysis relative to control.

Structures are written as SMILES.

Cyclin-dependent kinase 4 (Homo sapiens), sequence (P11802 whole entry): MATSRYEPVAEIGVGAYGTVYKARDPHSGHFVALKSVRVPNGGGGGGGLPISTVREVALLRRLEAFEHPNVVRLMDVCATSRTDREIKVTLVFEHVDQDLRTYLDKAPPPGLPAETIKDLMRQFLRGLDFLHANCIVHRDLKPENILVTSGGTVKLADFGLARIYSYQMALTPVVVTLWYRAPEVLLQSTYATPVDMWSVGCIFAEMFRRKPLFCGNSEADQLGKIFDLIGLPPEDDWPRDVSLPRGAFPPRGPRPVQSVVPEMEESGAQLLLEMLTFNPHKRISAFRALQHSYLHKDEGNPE
Serine/threonine-protein kinase 26 (Homo sapiens), sequence (Q9P289 2-416 limits assumed): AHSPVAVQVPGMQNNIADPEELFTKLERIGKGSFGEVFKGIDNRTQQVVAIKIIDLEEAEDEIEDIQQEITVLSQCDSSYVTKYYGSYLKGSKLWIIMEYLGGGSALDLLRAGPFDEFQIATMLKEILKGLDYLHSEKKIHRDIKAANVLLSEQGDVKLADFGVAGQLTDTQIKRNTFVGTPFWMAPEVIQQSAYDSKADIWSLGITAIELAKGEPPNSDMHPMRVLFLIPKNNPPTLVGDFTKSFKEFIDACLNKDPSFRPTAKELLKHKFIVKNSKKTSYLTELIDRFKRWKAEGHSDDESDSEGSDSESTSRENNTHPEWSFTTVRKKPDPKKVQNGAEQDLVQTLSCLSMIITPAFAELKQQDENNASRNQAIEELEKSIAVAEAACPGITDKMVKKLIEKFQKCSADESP

`CCN1CCN(Cc2ccc(NC(=O)c3ccc(C)c(/C=C/c4cnc5[nH]ccc5c4OC)c3)cc2C(F)(F)F)CC1`: the inhibition in test [1] came to 14.7%; in test [2] it was 19.4%; in test [3], 9.1%; in test [4] it was 9.2%; in test [5], 82.2%.

`CCN1CCN(Cc2ccc(NC(=O)c3ccc(C)c(Oc4ccnc5[nH]ccc45)c3)cc2C(F)(F)F)CC1`: the inhibition in test [1] is 3.2%; in test [2], 45.2%; in test [3] it was -0.7%; in test [4], 5.7%; in test [5], 82.5%.

As usually defined, the inhibition is the drop in the measured response relative to a control, in per cent.
